# Screening data (PubChem BioAssay)
# EBI2 antag – antagonists of human EBI2 receptor; EBI2 beta-arrestin recruitment, luminescence, 7a,25-OHC stimulated; inhibition, % at 5 µM; 360,000 compounds, 0.81% hits; P32249; AID 651636; in the data active means inhibition above about 38%;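 further: enzyme fragment complementation signal reports receptor beta-arrestin coupling in cells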
# Target sequence (P32249 whole entry, looked up, the tested form may be a part): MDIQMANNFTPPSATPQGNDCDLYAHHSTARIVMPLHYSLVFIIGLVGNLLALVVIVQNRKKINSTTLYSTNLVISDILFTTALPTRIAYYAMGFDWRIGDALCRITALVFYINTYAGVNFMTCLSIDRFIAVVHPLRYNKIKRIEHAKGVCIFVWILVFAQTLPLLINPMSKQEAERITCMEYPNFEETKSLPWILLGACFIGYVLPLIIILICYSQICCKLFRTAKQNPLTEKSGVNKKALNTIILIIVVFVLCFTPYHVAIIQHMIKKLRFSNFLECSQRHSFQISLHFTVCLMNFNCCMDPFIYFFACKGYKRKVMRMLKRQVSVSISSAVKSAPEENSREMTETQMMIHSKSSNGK
# CXCR6 inh – CXCR6 (human) receptor inhibition; O00574; 360,000 compounds, 0.36% hits; CHO-K1 PathHunter CXCR6 beta-arrestin, luminescence; inhibition, % at 20 µM; in the data active means inhibition above about 34%, passing the limit was not always enough;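 further: antagonist mode with CXCL16 agonist at 10 nM final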
# APJ antagonist – blocks the human apelin receptor APJ; AID 2521; P35414; CHO-K1 APJ beta-arrestin complementation, luminescence; inhibition, % at 20 µM; 330,000 compounds, 0.32% hits;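 active means inhibition above about 40% at 20 µM, limit read from the data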;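 further: cells challenged with 10 nM apelin-13 agonist together with compound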
# APJ ag – APJ receptor agonism. P35414. CHO-K1 APJ PathHunter beta-arrestin, luminescence; 0% DMSO wells, 100% apelin. activation, % at 20 µM. 330,000 compounds, 0.11% hits;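 active means activation more than six SD over the plate average, tested at 20 µM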
#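 Test system: CHO-K1 APJ beta-arrestin complementation cell line. Amount: cell density 1000 per well. Controls: DMSO negative, 10 nM Apelin-13 positive. Signal: luminescent beta-gal fragment complementation, chemiluminescent substrate. Read-out basis: agonist-driven arrestin binding to APJ. Timing: compound stimulation 90 min at 25 °C, detection 60 min.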
# CCR6 antag – CCR6 (human) receptor antagonism; P51684; CHO-K1 CCR6 PathHunter beta-arrestin, luminescence, CCL20-stimulated; inhibition, % at 20 µM; 340,000 compounds, 0.49% hits; AID 493098;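 active means compounds whose inhibition of the agonist-driven luminescence signal at 20 µM reaches about 50%, limit read from the data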;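 further: cells stimulated with CCL20 at 14 nM final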
# EBI2 conf – confirmation of human EBI2 receptor antagonists; shares compounds with EBI2 antag; EBI2 beta-arrestin luminescence, 7a,25-OHC antagonism; inhibition, % at 5 µM; 2,400 compounds, 29% hits; AID 651997;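 active means inhibition of at least 50%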
# EBI2 agonist – counter-screen for EBI2 antagonists: EBI2 agonist activity. shares compounds with EBI2 antag. EBI2-expressing cells, agonist mode, luminescence, 60 min; 0% vehicle, 100% 7α,25-dihydroxycholesterol control. activation, % at 5 µM. 2,400 tested, under 10 active. AID 652000;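 active means activation of at least 50%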
# bGal cs – inhibits E. coli beta-galactosidase, counter-screen for EBI2 antagonists; shares compounds with EBI2 antag; purified beta-galactosidase, luminescent Galacton Star, 15 min; inhibition, % at 5 µM; 2,400 compounds, 1% hits;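 active means replicate-average signal at least 3 plate SD below neutral wells, shown as high inhibition, flagging enzyme-inhibiting false positives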;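 further: higher means stronger loss of beta-gal luminescence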
# Numbers stand for hits; n = inactive; x = not tested or not shown. This is a sample that favours compounds with a hit; in the whole collection about 1.5% have one here.
SMILES,EBI2 antag,CXCR6 inh,APJ antagonist,APJ ag,CCR6 antag,EBI2 conf,EBI2 agonist,bGal cs
Cc1ccc(/C=C/c2nnc(-c3cccc(C)c3)o2)cc1,n,n,n,n,n,x,x,x
Cc1ccc(S(=O)(=O)NC(=O)C2(C)CCN2C(=O)C2CC2)cc1 (centres undefined),n,n,x,x,x,x,x,x
Cc1cc(C)n(-c2ccc(C(=O)N3CCN(S(=O)(=O)c4ccc(Br)cc4Cl)CC3)cc2)n1,92,n,x,x,x,65,n,n
Cc1ccc(/C=C/C(=O)NN2CCN(C)CC2)cc1,63.7,n,n,n,n,n,n,n
COc1ccc(N(CC(=O)NCCSCc2ccc(Cl)cc2)S(C)(=O)=O)cc1Cl,46,n,n,n,n,n,n,n
C/C(=N\NC(N)=S)c1ccccc1,n,n,n,n,n,x,x,x
O=C(c1cc(=O)c2ccccc2o1)N1CCN(c2cccc(Cl)c2)CC1,51,n,n,n,n,n,n,n
N#CCCN(C(=O)c1ccc2c(=O)n3c(nc2c1)CCCCC3)c1ccccc1,n,n,n,n,n,x,x,x
Cc1ccc(/C=N/NC(=S)NC2CCS(=O)(=O)C2)cc1 (centres undefined),44.0,n,n,n,n,n,n,n
O=C(c1cc2c(s1)-c1ccccc1OC2)N1CCN(c2ccccc2)CC1,60.1,n,n,n,n,54.8,n,n
O=C(Nc1cccc(S(=O)(=O)NC2=NCCC2)c1)c1cnc(Cl)c(Cl)c1,n,n,n,n,n,x,x,x
CCC(=O)N1CCC2(CC1)Oc1ccc(Cl)cc1C(=O)C21CC(c2ccccc2)=NO1 (centres undefined),n,n,n,n,n,x,x,x
FC(F)(F)c1cc(C(F)(F)F)c2ccc(N/N=C/c3ccccc3)nc2n1,n,n,n,n,n,x,x,x
COc1ccc(-c2cc3nc(-c4ccccc4)cc(N4CCCC(O)C4)n3n2)cc1 (centres undefined),66.2,n,n,n,n,55.1,n,n
C=CCN(CC=C)C(=O)c1ccc(OC2CCN(S(=O)(=O)N(C)C)CC2)cc1,n,n,n,n,n,x,x,x
CCCCCn1c(SCc2ccncc2)nc2cc(C(=O)NCc3ccco3)ccc2c1=O,37.5,n,n,n,n,n,n,n
O=C(Nc1ccc(S(=O)(=O)N2CCCC2)cc1)C1CC(=O)N(c2ccccc2)C1 (centres undefined),n,n,n,n,n,x,x,x
O=C(OCn1ncc(Cl)c(Cl)c1=O)c1ccc(F)cc1,x,x,n,n,x,x,x,x
COc1ccc(Br)cc1CN(C)CC(O)COc1ccc(Br)cc1 (centres undefined),90.7,n,n,n,n,58.8,n,n
Cc1cc(C)c2cc(C(=O)N3CCN(c4ncccc4C(F)(F)F)CC3)[nH]c2c1,77.1,n,n,n,n,n,n,n
OCCNc1nnc(-c2ccccc2)c(-c2ccccc2)n1,n,n,n,n,n,x,x,x
COc1cccc(C(C(=O)NC2CCCCC2)N(C(=O)c2cccs2)c2ccc3c(c2)OCO3)c1 (centres undefined),48.4,n,n,n,n,n,n,n
O=C(N/N=C/c1cc([N+](=O)[O-])ccc1O)c1cc(-c2ccccc2)nc2ccccc12,n,n,n,n,n,x,x,x
Cc1ccc(NS(=O)(=O)c2c(C(=O)N3CCCCCC3)c(C)n(C)c2C)cc1C,n,n,n,n,n,x,x,x
CCN1CCN(CC(O)COc2ccc3c(c2)CCC3)CC1 (centres undefined),n,n,n,n,n,x,x,x
SMILES,EBI2 antag,CXCR6 inh,APJ antagonist,APJ ag,CCR6 antag,EBI2 conf,EBI2 agonist,bGal cs
Cc1ccc(OCC(O)CN2CCN(CC(O)COc3ccc(C)cc3)CC2)cc1 (centres undefined),45.0,n,n,n,n,n,n,n
CN(C)c1ccc(C(=O)c2ccc(O)cc2O)cc1,n,n,n,n,n,x,x,x
CCc1cc(=O)oc2c3c(cc(OCC(=O)NCCN4CCOCC4)c12)OC(C)(C)CC3,n,n,n,n,n,x,x,x
O=C(CN1CCN(C(=O)C2CCN(C(=O)/C=C/c3ccccc3)CC2)CC1)Nc1ccccc1Cl,87.6,n,n,n,n,56.3,n,n
O=[N+]([O-])c1ccc(NN=Cc2ccccc2O)nc1,n,n,x,x,x,x,x,x
O=C(Nc1ccccc1)c1nc[nH]c1C(=O)NCCN(CCNC(=O)c1[nH]cnc1C(=O)Nc1ccccc1)CCNC(=O)c1[nH]cnc1C(=O)Nc1ccccc1,n,n,n,n,n,x,x,x
C[C@@H]1CCCCO[C@@H](CN(C)C(=O)C2CCCCC2)[C@@H](C)CN([C@H](C)CO)C(=O)c2cc(NC(=O)NC3CCCCC3)ccc2O1,n,n,x,x,x,x,x,x
COc1cccc(S(=O)(=O)Nc2ccc3c(c2)C(=O)N(C)C[C@H](OC)[C@H](C)CN[C@@H](C)CO3)c1,n,x,x,x,x,x,x,x
COc1ccc(CCNc2ccc(C)cc2)cc1,53.9,n,n,n,n,n,n,n
O=C(c1ccc(Cl)cc1)N1CCC(O)(CSc2ccccc2)CC1,67.8,n,n,n,n,71.0,n,n
CCOc1ccc(N(CC(=O)NCCOc2ccc(C)cc2)S(=O)(=O)c2ccccc2)cc1,91,n,n,n,n,65,n,n
Clc1ccc(OCc2nnnn2-c2ccccc2)cc1,78.6,n,n,n,n,54.4,n,n
Cc1ccccc1-c1nc(CN2CCC(C(=O)NC3CC3)CC2)c(C)o1,n,n,n,n,n,x,x,x
O=C(CSc1cccc[n+]1[O-])Nc1cc(Cl)ccc1[N+](=O)[O-],n,n,n,n,n,x,x,x
O=C(CSc1nnc(Cn2c(=O)sc3ccccc32)n1-c1ccccc1)N1CCOCC1,n,n,n,n,n,x,x,x
CCCCn1c2ccc(F)cc2c2nnc(SCCN3CCCCC3)nc21,57.5,n,n,n,n,n,n,n
CSc1ccc(/C=C/C(=O)N2CCN(c3ccccn3)CC2)cc1,93,n,n,n,n,81,n,n
COc1ccc([C@@H](OC)[C@@]2(Cc3ccc(O)cc3)N=C(N)N(C)C2=O)cc1,n,n,n,n,n,x,x,x
N#CC(c1ccc(O)cc1)N1CCN(C(C#N)c2ccc(O)cc2)CC1 (centres undefined),n,n,x,x,n,x,x,x
O=C(NCc1ccc2c(c1)OCO2)C1CCN(C(=O)Nc2ccc(Cl)cc2)CC1,46.0,n,n,n,n,n,n,n
Cc1cc2c(cc1C)-n1nnnc1C(N1CCCC1)C(=O)N2 (centres undefined),n,x,x,x,x,x,x,x
CC(=O)N1N=C(c2ccccc2)CC1c1cn(Cc2ccccc2)c2ccccc12 (centres undefined),49.4,n,n,n,n,n,n,n
C[C@H]1CN([C@@H](C)CO)C(=O)c2cccc(NS(=O)(=O)c3ccc(F)cc3)c2O[C@H]1CN(C)Cc1ccc(Cl)c(Cl)c1,n,n,n,n,n,x,x,x
COc1ccc2[nH]c(=O)c(C(c3nnnn3C3CCCC3)N(C)C3CCCCC3)cc2c1 (centres undefined),62.2,n,n,n,n,n,n,n
COc1ccc(C(c2nnnn2C2CCCC2)N2CCC(C)CC2)c(OC)c1 (centres undefined),n,n,n,n,n,x,x,x
COC(=O)/C=C1\SC(=Nc2ccccc2)NC1=O,52.3,n,n,n,n,59.4,n,n
COCCn1ccc2c(OCC(=O)NCCc3ccccc3)cccc2c1=O,n,n,n,n,n,x,x,x
NC(=O)c1cccc(CS(=O)(=O)c2ccc(Cl)cc2)c1,n,n,n,n,n,x,x,x
COc1ccc(N2CCN(C(=O)c3cc4c(s3)-c3ccccc3OC4)CC2)cc1,80.0,n,n,n,n,67.1,n,n
